# Activity calls are given as the source filed them. The rule behind the calls is not given here.
# Experiments:
# A549 [1] = test: Induction of apoptosis in human A549 cells assessed as viable cells at 1 uM incubated for 48 hrs by annexin V FITC and propidium iodide based flow cytometry (reference value: 94.7 %); type: functional; details: A549, 48 h, read-out: Activity
# Summary of the method: (§1)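 A549 cells (1×10^5 cells/mL) treated 48 h at 0, 1, 5 or 10 µM; harvested, washed in cold PBS, resuspended in binding buffer with annexin V-FITC and PI, 15 min at room temperature in the dark, then analysed by flow cytometry.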
# A549 [2] = test: Induction of apoptosis in human A549 cells assessed as necrotic cells at 5 uM incubated for 48 hrs by annexin V FITC and propidium iodide based flow cytometry (reference value: 0.02 %); type: functional; summary of the method: as §1
# A549 [3] = test: Inhibition of cell migration in human A549 cells incubated for 24 hrs by crystal violet staining based transwell migration assay; type: functional
# Summary of the method: (§2)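 A549 cells pretreated 24 h with compound (1, 5, 10 µM), harvested into serum-free RPMI1640; 30,000 cells placed in upper transwell chamber, lower chamber RPMI1640 + 10% FBS as chemoattractant. Migration 24 h at 37°C, 5% CO2; cells fixed MeOH/acetic acid (3:1), upper side wiped, underside stained 0.1% crystal violet and counted. Three repeats, mean ± SEM.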
# PC-3 = test: Antiproliferative activity against human PC3 cells assessed as reduction in cell viability incubated for 48 hrs by MTT assay; type: functional, cell-based; details: PC-3, 48 h
# Summary of the method: (§3)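 Cells grown in RPMI1640 with 10% FBS at 37°C, 5% CO2; seeded at 4000-5000 cells/well for 8 h, then exposed to a range of compound concentrations for 48 h. MTT added for 4 h, formazan dissolved in DMSO, absorbance at 570 nm; IC50 calculated from inhibition ratios.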
# MCF7 = test: Antiproliferative activity against human MCF7 cells assessed as reduction in cell viability incubated for 48 hrs by MTT assay; type: functional, cell-based; details: MCF7, 48 h; summary of the method: as §3
# [4] = target: T1, 72 kDa type IV collagenase (Homo sapiens, UniProt P08253); test: Inhibition of recombinant human MMP2 at 10 uM using thiopeptide as substrate preincubated for 30 mins followed by substrate addition and measured every min for 20 mins by colorimetric assay relative to control
# Summary of the method: (§4)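 Colorimetric kit assay: human recombinant enzyme plus inhibitor in assay buffer for 30 min at 37 °C, then chromogenic MMP substrate added; A412 recorded each minute over 20 min. Enzyme-free blanks and inhibitor-free controls included.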
# Target sequence in this assay (P08253 110-660 limits assumed): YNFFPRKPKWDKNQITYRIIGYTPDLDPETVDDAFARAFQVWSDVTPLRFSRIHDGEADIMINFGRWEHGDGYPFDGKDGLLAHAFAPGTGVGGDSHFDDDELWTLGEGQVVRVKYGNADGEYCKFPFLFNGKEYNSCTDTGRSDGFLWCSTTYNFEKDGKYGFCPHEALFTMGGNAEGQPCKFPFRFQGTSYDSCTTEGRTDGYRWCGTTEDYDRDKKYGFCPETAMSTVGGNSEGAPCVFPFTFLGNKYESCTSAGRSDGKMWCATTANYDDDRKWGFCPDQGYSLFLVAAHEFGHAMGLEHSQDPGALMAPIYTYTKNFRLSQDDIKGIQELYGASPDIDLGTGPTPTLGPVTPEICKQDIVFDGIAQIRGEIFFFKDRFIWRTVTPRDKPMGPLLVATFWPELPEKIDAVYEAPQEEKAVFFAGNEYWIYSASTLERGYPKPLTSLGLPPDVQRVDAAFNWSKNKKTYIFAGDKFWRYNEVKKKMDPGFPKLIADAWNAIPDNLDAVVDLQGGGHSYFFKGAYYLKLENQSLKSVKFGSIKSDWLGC
# A549 [5] = test: Induction of apoptosis in human A549 cells assessed as early apoptotic cells at 5 uM incubated for 48 hrs by annexin V FITC and propidium iodide based flow cytometry (reference value: 2.15 %); type: functional; summary of the method: as §1
# A549 [6] = test: Induction of apoptosis in human A549 cells assessed as viable cells at 5 uM incubated for 48 hrs by annexin V FITC and propidium iodide based flow cytometry (reference value: 94.7 %); type: functional; details: A549, 48 h, read-out: Activity; summary of the method: as §1
# A549 [7] = test: Induction of apoptosis in human A549 cells assessed as late apoptotic cells at 10 uM incubated for 48 hrs by annexin V FITC and propidium iodide based flow cytometry (reference value: 3.11 %); type: functional; summary of the method: as §1
# A549 [8] = test: Induction of apoptosis in human A549 cells assessed as viable cells at 10 uM incubated for 48 hrs by annexin V FITC and propidium iodide based flow cytometry (reference value: 94.7 %); type: functional; details: A549, 48 h, read-out: Activity; summary of the method: as §1
# HUVEC [9] = test: Antiangiogenic activity in HUVEC assessed as inhibition of tuber formation at 10 uM incubated for 24 hrs by matrigel-based inverted microscopy; type: functional, cell-based; details: Homo sapiens
# Summary of the method: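 HUVEC treated with compound for 24 h in serum-free RPMI1640, harvested and layered onto undiluted matrigel polymerized 2 h at 37°C; after 6 h cell organization examined by inverted microscope, with mesh number counted as the angiogenesis read-out. Tested at 10 µM.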
# HL-60 = test: Antiproliferative activity against human HL60 cells assessed as reduction in cell viability incubated for 48 hrs by MTT assay; type: functional, cell-based; details: HL-60, 48 h; summary of the method: as §3
# A549 [10] = test: Induction of apoptosis in human A549 cells assessed as necrotic cells at 1 uM incubated for 48 hrs by annexin V FITC and propidium iodide based flow cytometry (reference value: 0.02 %); type: functional; summary of the method: as §1
# [11] = target: T2, Matrix metalloproteinase-9 (Homo sapiens, UniProt P14780); test: Inhibition of MMP9 in human A549 cells assessed as decrease in gelatin digestion incubated for 24 hrs by coomassie brilliant blue staining-based zymographic assay; type: cell-based
# Summary of the method: (§5)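 A549 cells treated 24 h at 1, 5, 10 µM; culture supernatants electrophoresed on gelatin-containing SDS-PAGE, gels washed three times in 0.25% triton, then incubated 48 h at 37°C in 50 mM Tris-HCl pH 7.5 with 0.15 M NaCl, 5 mM CaCl2, 0.05% NaN3 to reveal gelatinolytic activity.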
# A549 [12] = test: Antiproliferative activity against human A549 cells assessed as reduction in cell viability incubated for 48 hrs by MTT assay; type: functional, cell-based; details: A549, 48 h; summary of the method: as §3
# [13] = target: T1, 72 kDa type IV collagenase; test: Inhibition of recombinant human MMP2 using thiopeptide as substrate preincubated for 30 mins followed by substrate addition and measured every mins for 20 min by colorimetric assay
# Target sequence in this assay (P08253 whole entry): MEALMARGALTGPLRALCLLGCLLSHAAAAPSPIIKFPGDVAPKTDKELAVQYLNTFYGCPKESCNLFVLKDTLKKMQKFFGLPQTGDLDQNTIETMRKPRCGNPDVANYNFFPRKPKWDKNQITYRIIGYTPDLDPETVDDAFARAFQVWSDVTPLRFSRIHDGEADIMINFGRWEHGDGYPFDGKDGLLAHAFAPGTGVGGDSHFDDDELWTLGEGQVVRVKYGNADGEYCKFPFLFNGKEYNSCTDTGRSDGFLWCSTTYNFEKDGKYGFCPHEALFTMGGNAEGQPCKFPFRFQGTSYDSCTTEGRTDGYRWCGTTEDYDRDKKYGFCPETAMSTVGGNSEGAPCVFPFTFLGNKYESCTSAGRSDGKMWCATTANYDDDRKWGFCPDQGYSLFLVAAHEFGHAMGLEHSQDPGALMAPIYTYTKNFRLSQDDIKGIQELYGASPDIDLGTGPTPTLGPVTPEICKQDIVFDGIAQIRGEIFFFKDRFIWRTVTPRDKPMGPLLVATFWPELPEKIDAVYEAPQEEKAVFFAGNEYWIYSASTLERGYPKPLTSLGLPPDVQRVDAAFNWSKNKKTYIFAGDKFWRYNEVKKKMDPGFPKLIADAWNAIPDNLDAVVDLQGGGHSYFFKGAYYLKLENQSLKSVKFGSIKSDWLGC
# KG-1 = test: Antiproliferative activity against human KG1 cells assessed as reduction in cell viability incubated for 48 hrs by MTT assay; type: functional, cell-based; details: KG-1, 48 h; summary of the method: as §3
# [14] = target: T1, 72 kDa type IV collagenase; test: Inhibition of MMP2 in human A549 cells assessed as decrease in gelatin digestion incubated for 24 hrs by coomassie brilliant blue staining-based zymographic assay; type: cell-based; summary of the method: as §5
# Target sequence in this assay (P08253 110-660 limits assumed): as the sequence (P08253 110-660 limits assumed) above
# K562 = test: Antiproliferative activity against human K562 cells assessed as reduction in cell viability incubated for 48 hrs by MTT assay; type: functional, cell-based; details: K562, 48 h; summary of the method: as §3
# A549 [15] = test: Down regulation of MMP2 expression in human A549 cells incubated for 24 hrs by Western blot analysis; type: functional, cell-based
# Summary of the method: (§6)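 A549 cells treated 24 h at 1, 5 and 10 µM; lysates run on SDS-PAGE, transferred to PVDF, blocked in 10% dry milk/TBST, probed with rabbit anti-MMP-2, anti-MMP-9 or anti-GAPDH, then secondary antibodies and imaged.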
# A549 [16] = test: Induction of apoptosis in human A549 cells assessed as early apoptotic cells at 1 uM incubated for 48 hrs by annexin V FITC and propidium iodide based flow cytometry (reference value: 2.15 %); type: functional; summary of the method: as §1
# HUVEC [17] = test: Cytotoxicity against HUVEC assessed as reduction in cell viability incubated for 48 hrs by MTT assay; type: cell-based; details: Homo sapiens; summary of the method: as §3
# A549 [18] = test: Induction of apoptosis in human A549 cells assessed as late apoptotic cells at 5 uM incubated for 48 hrs by annexin V FITC and propidium iodide based flow cytometry (reference value: 3.11 %); type: functional; summary of the method: as §1
# [19] = target: T2, Matrix metalloproteinase-9; test: Inhibition of recombinant human MMP9 at 10 uM using thiopeptide as substrate preincubated for 30 mins followed by substrate addition and measured every min for 20 mins by colorimetric assay relative to control; summary of the method: as §4
# [20] = target: T2, Matrix metalloproteinase-9; test: Inhibition of recombinant human MMP9 using thiopeptide as substrate preincubated for 30 mins followed by substrate addition and measured every min for 20 mins by colorimetric assay
# A549 [21] = test: Induction of apoptosis in human A549 cells assessed as necrotic cells at 10 uM incubated for 48 hrs by annexin V FITC and propidium iodide based flow cytometry (reference value: 0.02 %); type: functional; summary of the method: as §1
# A549 [22] = test: Induction of apoptosis in human A549 cells assessed as early apoptotic cells at 10 uM incubated for 48 hrs by annexin V FITC and propidium iodide based flow cytometry (reference value: 2.15 %); type: functional; summary of the method: as §1
# A549 [23] = test: Induction of apoptosis in human A549 cells assessed as late apoptotic cells at 1 uM incubated for 48 hrs by annexin V FITC and propidium iodide based flow cytometry (reference value: 3.11 %); type: functional; summary of the method: as §1
# A549 [24] = test: Down regulation of MMP9 expression in human A549 cells incubated for 24 hrs by Western blot analysis; type: functional, cell-based; summary of the method: as §6
# A549 [25] = test: Inhibition of cell invasion in human A549 cells incubated for 24 hrs by crystal violet staining based matrigel migration assay; type: functional
# Summary of the method: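 As the migration setup but membrane precoated with matrigel (1:10 diluted) for 2 h at 37°C: A549 pretreated 24 h at 1, 5, 10 µM, 30,000 cells in serum-free medium above, 10% FBS below, 24 h, then fixing, 0.1% crystal violet staining and counting. Three repeats, mean ± SEM.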
# [26] = target: T2, Matrix metalloproteinase-9; test: Inhibition of recombinant human MMP9 at 50 uM using thiopeptide as substrate preincubated for 30 mins followed by substrate addition and measured every min for 20 mins by colorimetric assay relative to control
# [27] = target: T2, Matrix metalloproteinase-9; test: Inhibition of recombinant human MMP9 at 25 uM using thiopeptide as substrate preincubated for 30 mins followed by substrate addition and measured every min for 20 mins by colorimetric assay relative to control
# [28] = target: MMP-2/MMP-9 (Homo sapiens) (UniProt P08253+P14780); test: Selectivity ratio of IC50 for inhibition of recombinant human MMP9 to IC50 for inhibition of recombinant human MMP2
# A549 [29] = test: Inhibition of cell migration in human A549 cells at 1 to 10 uM incubated for 24 hrs by crystal violet staining based transwell migration assay; type: functional; summary of the method: as §2
# T2 sequence (P14780 whole entry): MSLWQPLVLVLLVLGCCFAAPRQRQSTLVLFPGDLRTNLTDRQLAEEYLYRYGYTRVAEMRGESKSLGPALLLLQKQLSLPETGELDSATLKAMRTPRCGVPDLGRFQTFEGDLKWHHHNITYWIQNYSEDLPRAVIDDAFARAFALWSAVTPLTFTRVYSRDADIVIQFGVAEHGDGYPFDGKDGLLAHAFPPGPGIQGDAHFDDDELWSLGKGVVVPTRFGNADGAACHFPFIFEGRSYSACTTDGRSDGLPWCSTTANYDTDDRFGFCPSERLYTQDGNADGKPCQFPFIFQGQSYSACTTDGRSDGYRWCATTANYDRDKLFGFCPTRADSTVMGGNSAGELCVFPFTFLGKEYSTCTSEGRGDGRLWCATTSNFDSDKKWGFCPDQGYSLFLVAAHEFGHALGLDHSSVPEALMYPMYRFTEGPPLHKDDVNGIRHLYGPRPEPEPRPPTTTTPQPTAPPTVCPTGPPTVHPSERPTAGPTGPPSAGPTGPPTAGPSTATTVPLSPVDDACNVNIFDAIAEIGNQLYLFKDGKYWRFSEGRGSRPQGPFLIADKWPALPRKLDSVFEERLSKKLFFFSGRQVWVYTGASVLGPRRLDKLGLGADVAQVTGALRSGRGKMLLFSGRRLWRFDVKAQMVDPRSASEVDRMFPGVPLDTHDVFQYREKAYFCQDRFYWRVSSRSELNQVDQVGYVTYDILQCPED
compound,measurement,setting,value
O=C(CCCCCNCc1cc(Cl)c2cccnc2c1O)Nc1ccccc1,viability at 1 µM,A549 [1],75.8%
same,Activity,A549 [2],0.029%
same,inhibition,A549 [3],Dose-dependent effect
same,IC50,PC-3,8.3 µM
same,IC50,MCF7,4.6 µM
same,inhibition,[4],100%
same,Activity,A549 [5],17.1%
same,viability at 5 µM,A549 [6],73.1%
same,Activity,A549 [7],6.54%
same,viability at 10 µM,A549 [8],72.3%
same,inhibition,HUVEC [9],Active
same,IC50,HL-60,1.8 µM
same,Activity,A549 [10],0.031%
same,inhibition,[11],Dose-dependent effect
same,IC50,A549 [12],11 µM
same,IC50,[13],0.7 µM
same,IC50,KG-1,2.3 µM
same,inhibition,[14],Dose-dependent effect
same,IC50,K562,2.3 µM
same,Activity,A549 [15],Dose-dependent effect
same,Activity,A549 [16],16.4%
same,IC50,HUVEC [17],> 50 µM
same,Activity,A549 [18],9.75%
same,inhibition,[19],100%
same,IC50,[20],0.66 µM
same,Activity,A549 [21],0.14%
same,Activity,A549 [22],21%
same,Activity,A549 [23],7.81%
same,Activity,A549 [24],Dose-dependent effect
same,inhibition,A549 [25],Dose-dependent effect
CN(CCCCCC(=O)Nc1ccc(O)c2ncccc12)c1ccccc1,inhibition,[26],26%
same,inhibition,[4],59.5%
same,inhibition,[27],22%
same,Ratio IC50,[28],> 7
same,IC50,[13],6.2 µM
same,inhibition,[19],35.3%
same,IC50,[20],> 10 µM
O=S(=O)(Nc1ccc(O)c2ncccc12)c1ccc(F)cc1,viability at 1 µM,A549 [1],79.5%
same,Activity,A549 [2],0.017%
same,IC50,PC-3,18 µM
same,IC50,MCF7,42 µM
same,Activity,A549 [5],19.8%
same,viability at 5 µM,A549 [6],74.6%
same,Activity,A549 [7],6.57%
same,viability at 10 µM,A549 [8],73.1%
same,inhibition,HUVEC [9],Active
same,IC50,HL-60,4.6 µM
same,Activity,A549 [10],0.032%
same,IC50,A549 [12],51 µM
same,IC50,[13],8.8 µM
same,IC50,KG-1,4.6 µM
same,IC50,K562,3.6 µM
same,Activity,A549 [16],14.4%
same,IC50,HUVEC [17],> 50 µM
same,Activity,A549 [18],5.49%
same,IC50,[20],11 µM
same,Activity,A549 [21],0.11%
same,Activity,A549 [22],20.2%
same,Activity,A549 [23],6.11%
same,inhibition,A549 [29],Active
Cc1[nH]c2ccccc2c1CCNC(=O)CCCNCc1cc(Cl)c2cccnc2c1O,viability at 1 µM,A549 [1],74.9%
same,Activity,A549 [2],0.027%
same,IC50,PC-3,22 µM
same,IC50,MCF7,7.8 µM
same,inhibition,[4],68.8%
same,Activity,A549 [5],29.4%
same,viability at 5 µM,A549 [6],64.4%
same,Activity,A549 [7],4.97%
same,viability at 10 µM,A549 [8],62.5%
same,inhibition,HUVEC [9],Active
same,IC50,HL-60,4 µM
same,Activity,A549 [10],0%
same,inhibition,[11],Dose-dependent effect
same,IC50,A549 [12],6.4 µM
same,IC50,[13],0.81 µM
same,IC50,KG-1,0.69 µM
same,inhibition,[14],Dose-dependent effect
same,IC50,K562,1.8 µM
same,Activity,A549 [15],Dose-dependent effect
same,Activity,A549 [16],16%
same,IC50,HUVEC [17],> 50 µM
same,Activity,A549 [18],6.17%
same,inhibition,[19],100%
same,IC50,[20],1.3 µM
same,Activity,A549 [21],0.46%
same,Activity,A549 [22],32.5%
same,Activity,A549 [23],9.15%
same,Activity,A549 [24],Dose-dependent effect
same,inhibition,A549 [29],Active
same,inhibition,A549 [25],Dose-dependent effect
CN(CCCCC(=O)Nc1ccc(O)c2ncccc12)c1ccccc1,inhibition,[26],35%
same,inhibition,[4],57.5%
same,inhibition,[27],15%
same,Ratio IC50,[28],> 7
same,IC50,[13],7.5 µM
same,inhibition,[19],22.2%
same,IC50,[20],> 10 µM
